Measured values of several laboratories.
Lines come from different studies, so protocols differ.
Cell line: MDA-MB-468
Effect on: cell growth or viability

SMILES	technique	time	IC50 [µM]
COc1ccc(Br)cc1/C=C/C(=O)c1ccc(NC(C)=O)cc1	MTT	48 h	2.4
Nc1nc(Nc2ccc(S(N)(=O)=O)cc2)sc1C(=O)c1cccc(F)c1	MTT	72 h	0.85
c1ccc2c(c1)Cc1c(Cc3csc4ccccc34)ccc3cccc-2c13	MTT		157
COc1cccc2c1C(=O)c1c(O)c3c(c(O)c1C2=O)C[C@@](O)(C(=O)CO)C[C@@H]3O[C@H]1C[C@H](N)[C@H](O)[C@H](C)O1	resazurin	72 h	0.1
O=S(=O)(NN=Cc1cn(CCN2CCOCC2)c2ccccc12)c1cccc2ncccc12	MTT	48 h	32.2
COc1cc(/C=C2\SC(=O)NC2=O)ccc1OCc1ccc(Cl)cc1Cl	MTT	48 h	32.5
CN(N=O)c1ccc(C=Cc2ccnc3ccccc23)cc1	MTT		3.5
O=S(=O)(Cc1ccccc1)NN=Cc1cn(CCN2CCOCC2)c2ccccc12	MTT	48 h	50.6
O=C(CSc1nc2ccc(N=Cc3ccc(Sc4nnnn4-c4ccccc4)o3)cc2s1)N1CCOCC1	MTT	72 h	20.4
CC(C)(C)c1ccc(S(=O)(=O)NN=Cc2cn(CCN3CCOCC3)c3ccccc23)cc1	MTT	48 h	29.6
COc1ccc(/C=C/C(=O)c2cc(Br)ccc(=O)c2O)cc1	MTT	72 h	6.6
O=S(=O)(NN=Cc1cn(CCN2CCOCC2)c2ccccc12)c1ccc(F)cc1	MTT	48 h	15
Oc1ccc(/C=C/c2cc(O)cc3c2C(c2cc(O)cc(O)c2)C(c2ccc(O)c(O)c2)O3)cc1 (centres unmarked)	MTT		18
CC(=O)Nc1nc(C)c(-c2csc(Nc3ccccc3)n2)s1	MTT	48 h	12.1
Nc1ccc2cc3[nH]c4cc(N)ccc4c3nc2c1	MTT		0.11
CCc1ccc(N2NC(=O)/C(=C/c3ccc(-c4ccc(S(=O)(=O)Nc5nccs5)cc4)o3)C2=O)cc1	MTT	48 h	44
Cc1ccccc1Sc1cc2ccccc2c2ccccc12	MTT		29
Cc1ccc(S(=O)(=O)NN=Cc2cn(CCN3CCOCC3)c3ccccc23)cc1	MTT	48 h	40.8
COc1ccccc1N=Nc1c(O)ccc2ccccc12	MTT		21
COc1cccc2c1C(=O)c1c(O)c3c(c(O)c1C2=O)C[C@@](O)(C(=O)CO)C[C@@H]3O[C@H]1C[C@H](N)[C@H](O)[C@H](C)O1	MTT	48 h	0.08
